In ChEMBL document CHEMBL1127374, “Synthesis and antiviral (HIV-1, HBV) activities of 5-halo-6-methoxy(or azido)-5,6-dihydro-3'-fluoro-3'-deoxythymidine diastereomers. Potential prodrugs to 3'-fluoro-3'-deoxythymidine” (J Med Chem, 1994):

Experiments:
[1] = Selectivity index is the ratio of IC50 value to that of EC50 value; format: functional
How it was run: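 CEM T4 lymphocytes infected with small amounts of HIV-1, with a full replication cycle needed for cell killing. EC50 is the concentration giving 50% survival of infected cells relative to uninfected untreated controls. IC50 is the concentration giving 50% survival of uninfected untreated CEM cells. SI = IC50/EC50. An AZT-treated control was run alongside.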

[2] = Tested for in vitro percent of 3'-fluoro-3'-deoxythymidine(FLT) formed upon incubation with glutathione; format: ADME
How it was run: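 Test compound incubated with reduced glutathione at a 1:2 molar ratio in phosphate buffer, pH 7.4, 37 °C, 30 min. UV detection at 230 nm for the 5,6-dihydro compound and 265 nm for FLT.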

[3] = system: CCRF-CEM; test: Tested for in vitro drug concentration which results in 50% survival of uninfected untreated control CEM cells; format: functional, cell-based; details: Homo sapiens
How it was run: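 Uninfected CEM T4 lymphocytes exposed to the test compound alongside the anti-HIV protection assay, with an AZT control run concurrently. IC50 is the concentration giving 50% survival relative to uninfected untreated control cells.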

[4] = system: CCRF-CEM; test: Tested for in vitro drug concentration which produces 50% survival of HIV-1 infected CEM cells relative to uninfected untreated controls; format: functional, cell-based; details: Homo sapiens
How it was run: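 CEM T4 lymphocytes infected with small amounts of HIV-1, so that a complete replication cycle is needed for cell killing. Protection from cytolysis measured. EC50 is the concentration giving 50% survival of infected cells relative to uninfected untreated controls. AZT-treated positive control run at the same time under identical conditions.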

[5] = Selectivity index is the ratio of CC50 to that of EC50 (anti-hepatitis B virus activity in intracellular DNA); format: functional
How it was run: (§1)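 Selectivity index calculated as CC50 (neutral red uptake, 2.2.15 cells, 9-day daily dosing) divided by EC50 from HBV DNA (extracellular virion DNA in line 3, intracellular DNA in line 4).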

[6] = Tested for in vitro cytotoxic concentration against hepatitis B irus replication in chronically HBV-producing human liver cells; format: functional
How it was run: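 Confluent 2.2.15 cells dosed daily for 9 days as in the anti-HBV assay. Four concentrations in 3–10-fold steps, triplicate cultures, untreated controls on each plate, cell-free wells to correct for light scattering. Neutral red uptake read at 510 nm 24 h after day 9, relative to untreated cells. CC50 taken as the 50% cytotoxic concentration.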

[7] = (§2) Compound was tested in vitro against intracellular DNA hepatitis B virus of human liver cells; format: functional, cell-based
How it was run: (§3)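 HBV-producing human liver 2.2.15 cells grown to confluence, then dosed daily for 9 continuous days with daily medium change. Medium collected at days 0, 3, 6 and 9 for extracellular virion HBV DNA. Cells lysed 24 h after day 9 for intracellular HBV genomic forms (replication). EC50 and EC90 derived from HBV DNA levels.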

[8] = (§4) Compound was tested in vitro against extracellular DNA hepatitis B virus of human liver cells; format: functional; how it was run: as §3
[9] = as §2; format: functional; how it was run: as §3
[10] = Selectivity index is the ratio of CC50 to that of EC50 (anti-hepatitis B virus activity in extracellular DNA); format: functional; how it was run: as §1
[11] = as §4; format: functional; remark: listed apart in the source
How it was run: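 2.2.15 cells (chronically HBV-producing human liver line) grown to confluence, then dosed daily for 9 continuous days with medium changed daily. Extracellular virion HBV DNA in medium sampled at days 0, 3, 6 and 9 and quantified; intracellular HBV genomic forms analysed from cells lysed 24 h after day 9.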

[12] = system: MT4; test: Tested for in vitro cytopathic effect of HIV for MT-4 cells; format: functional, cell-based; details: Homo sapiens

Compound | Selectivity index [1] | FLT [2] [%] | IC50 [3] [µM] | EC50 [4] [nM] | Selectivity index [5] | CC50 [6] [µM] | EC50 [7] [µM] | EC90 [8] [µM] | EC90 [9] [µM] | Selectivity index [10] | EC50 [11] [µM] | EC50 [12] [nM]
CO[C@@H]1N(C2CC(F)C(CO)O2)C(=O)NC(=O)[C@@]1(C)I (some centres undefined) | 3250 | 90 | 12.2 | 3.75 |  |  |  |  |  |  |  | 
CO[C@H]1N(C2CC(F)C(CO)O2)C(=O)NC(=O)[C@]1(C)Cl (some centres undefined) | > 144 | 0 | > 800 | 5550 |  |  |  |  |  |  |  | 
CO[C@H]1N(C2CC(F)C(CO)O2)C(=O)NC(=O)[C@@]1(C)Cl (some centres undefined) | > 21 | 0 | > 800 | 37900 |  |  |  |  |  |  |  | 
CC1(Br)C(=O)NC(=O)N([C@H]2C[C@H](F)[C@@H](CO)O2)C1N=[N+]=[N-] (mixture of isomers) | 7140 | 95 | 100 | 14.5 | 3.1 | 176 | 13 | 42 | 57 | 4.2 |  | 
CO[C@@H]1N(C2CC(F)C(CO)O2)C(=O)NC(=O)[C@@]1(C)Br (some centres undefined) | 2990 | 10 | 9.72 | 3.25 | 8.8 | 1040 | 26 | 67 | 118 | 16 | 21 | 
Cc1cn([C@H]2C[C@H](N=[N+]=[N-])[C@@H](CO)O2)c(=O)[nH]c1=O [ZIDOVUDINE] | 167000 |  | 500 | 3 |  |  |  |  |  |  |  | 4
CO[C@H]1N(C2CC(F)C(CO)O2)C(=O)NC(=O)[C@]1(C)Br (some centres undefined) | 328 | 10 | 1.72 | 5.25 | 18 | 765 | 13 | 36 | 42 | 21 | 6 | 
Nc1ccn([C@H]2CC[C@@H](CO)O2)c(=O)n1 [ZALCITABINE] |  |  |  |  | 18 | 219 | 2.1 | 8.1 | 12 | 27 | 1.3 | 
CO[C@H]1N(C2CC(F)C(CO)O2)C(=O)NC(=O)[C@]1(C)I (some centres undefined) | 1 | 50 | 57.3 | 50000 |  |  |  |  |  |  |  | 
